Measured values: ChEMBL document CHEMBL3414483, “New heterocyclic hybrids of pyrazole and its bioisosteres: design, synthesis and biological evaluation as dual acting antimalarial-antileishmanial agents” (Eur J Med Chem, 2015)
Converted amounts (≈) assume the structure as drawn. The source made the active and inactive calls. The rule behind the calls is not given here.

Key:
Plasmodium berghei [1] = assay: Antimalarial activity against Plasmodium berghei str. ANKA infected in Swiss albino mouse assessed as survival at 0.048 mmol/kg/day, po qd for 3 days by microscopic analysis relative to control; assay type: functional
Procedure, shortened: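 P. berghei ANKA infected mice, 4-day suppressive test. Day 0: 0.2 ml of 2 x 10^7 parasitized erythrocytes given i.v. (donor blood, 20-30% parasitemia, diluted in saline). Oral dosing at 0.048 mmol/kg/day from 2 h post-infection, then days 1-3 at 24 h intervals. Vehicle 7% Tween, 3% ethanol in water. Five mice/group. Survival time recorded per mouse; mean compared with vehicle group.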

Plasmodium berghei [2] = assay: Antimalarial activity against Plasmodium berghei str. ANKA infected in Swiss albino mouse assessed as parasitemia at 0.048 mmol/kg/day, po qd […] by microscopic analysis relative to control; assay type: functional
Procedure, shortened: (§1)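 Four-day suppressive test. Mice were infected iv on day 0 with 0.2 ml of 2 × 10^7 P. berghei ANKA-parasitized erythrocytes from a donor mouse, diluted in saline. From 2 h post-infection they were dosed orally at 0.048 mmol/kg/day for days 0–3, five mice per group. The vehicle was 7% Tween and 3% ethanol in water. On day 4, Giemsa smears were scored over 5 fields of about 100 RBC each. Suppression was calculated relative to the vehicle group, taken as 100%.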

Leishmania aethiopica [3] = assay: Antileishmanial activity against promastigote stage of Leishmania aethiopica after 24 hrs by alamar blue staining-based […]; assay type: functional, organism-based
Procedure, shortened: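 L. aethiopica promastigotes, 3 × 10^6 per well, given compounds from DMSO stocks in three-fold dilutions at 10 to 0.04 µg/ml (final DMSO ≤0.1%), in duplicate, at room temperature (21 ± 1 °C). Alamar blue (resazurin) was added after 24 h and absorbance read 48 h later at 540 and 630 nm. Negative control was parasites, medium and DMSO.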

Leishmania aethiopica [4] = assay: Antileishmanial activity against amastigote stage of Leishmania aethiopica after 72 hrs by resazurin staining-based fluorescence assay; assay type: functional, organism-based
Procedure, shortened: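 Axenic L. aethiopica amastigotes (50 µl of 2 × 10^7 cells/ml) exposed to serial dilutions at final 0.04–10 µg/ml for 72 h at 31 °C, humidified, 5% CO₂. Resazurin was added at 68 h and fluorescence read at 72 h (ex 530/em 590 nm). EC50 from sigmoidal dose–response fits, mean ± SD of triplicate experiments run in duplicate. Controls were medium alone and 1% DMSO.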

Plasmodium berghei [5] = assay: Antimalarial activity against Plasmodium berghei str. ANKA infected in Swiss albino mouse assessed as supression of parasitemia at 0.048 mmol/kg/day, po qd for 3 days by microscopic analysis relative to control; assay type: functional; procedure, shortened: as §1

SMILES	Survival (Plasmodium berghei [1]) [days]	Activity (Plasmodium berghei [2]) [%]	IC50 (Leishmania aethiopica [3]) [µg/mL]	IC50 (Leishmania aethiopica [4]) [µg/mL]	Activity (Plasmodium berghei [5]) [%]	Activity (Plasmodium berghei [1])
Cc1ccc(-c2nn(-c3ccc(Br)cc3)cc2C2CC(c3ccccc3)=NN2)cc1 (stereo not given)	7.88	28	2.01 (≈ 4.4 µM)	1.88 (≈ 4.11 µM)	67.44	
CC(=O)N(C1=NN(C(C)=O)C(c2cn(-c3ccc(C)cc3)nc2-c2ccc([N+](=O)[O-])cc2)S1)c1ccccc1 (stereo not given)	10.4	18	0.846 (≈ 1.57 µM)	1.21 (≈ 2.24 µM)	79.07	
Cc1ccc(-c2nn(-c3ccc(Br)cc3)cc2C=O)cc1	8.4	30	3.11 (≈ 9.12 µM)	1.82 (≈ 5.33 µM)	65.11	
CCC(=O)N1N=C(c2ccccc2)CC1c1cn(-c2ccc(Br)cc2)nc1-c1ccc([N+](=O)[O-])cc1 (stereo not given)	6.82	34	2.12 (≈ 3.9 µM)	1.83 (≈ 3.36 µM)	60.47	
CC(=O)N(C1=NN(C(C)=O)C(c2cn(-c3ccc(C)cc3)nc2-c2ccc(C)cc2)S1)c1ccccc1 (stereo not given)	12.22	14	0.862 (≈ 1.69 µM)	0.82 (≈ 1.61 µM)	83.72	
Cc1ccc(-c2nn(-c3ccc(C)cc3)cc2/C=C/C(=O)c2ccccc2)cc1	11.6	26	4 (≈ 10.6 µM)	2.88 (≈ 7.61 µM)	69.77	
Cc1ccc(-c2nn(-c3ccc(Br)cc3)cc2/C=C/C(=O)c2ccccc2)cc1	11.8	22	1.03 (≈ 2.32 µM)	1.01 (≈ 2.28 µM)	74.42	
O=[N+]([O-])c1ccc(-c2nn(-c3ccc(Br)cc3)cc2C2CC(c3ccccc3)=NN2c2ccccc2)cc1 (stereo not given)	9.84	32	3.85 (≈ 6.82 µM)	2.01 (≈ 3.56 µM)	62.79	
CCCCCCCCCCCCCCCCOP(=O)([O-])OCC[N+](C)(C)C [MILTEFOSINE]			3.19 (≈ 7.83 µM)	0.3 (≈ 0.736 µM)		
O=Cc1cn(-c2ccc(Br)cc2)nc1-c1ccc([N+](=O)[O-])cc1	8.71	35	4.84 (≈ 13 µM)	2.03 (≈ 5.45 µM)	59.3	
CC(=O)N1N=C(c2ccccc2)CC1c1cn(-c2ccc(Br)cc2)nc1-c1ccc([N+](=O)[O-])cc1 (stereo not given)	6.62	26	1.09 (≈ 2.05 µM)	0.89 (≈ 1.68 µM)	69.77	
Cc1ccc(-c2nn(-c3ccc(C)cc3)cc2C2CC(c3ccccc3)=NN2c2ccccc2)cc1 (stereo not given)	10.82	26	3.09 (≈ 6.59 µM)	1.78 (≈ 3.8 µM)	69.77	
Cc1ccc(-c2nn(-c3ccc(C)cc3)cc2/C=N/N=C2/SCC(=O)N2c2ccccc2)cc1	10.64	10	0.882 (≈ 1.89 µM)	0.58 (≈ 1.25 µM)	88.37	
CC(=O)N(C1=NN(C(C)=O)C(c2cn(-c3ccc(Br)cc3)nc2-c2ccc(C)cc2)S1)c1ccccc1 (stereo not given)	12.68	12	0.468 (≈ 0.815 µM)	0.74 (≈ 1.29 µM)	86.05	
Cc1ccc(-c2nn(-c3ccc(C)cc3)cc2C=O)cc1	8.62	33	4.06 (≈ 14.7 µM)	1.97 (≈ 7.13 µM)	61.62	
Cc1ccc(-c2nn(-c3ccc(Br)cc3)cc2/C=N/N=c2/scc(-c3ccc(Br)cc3)n2-c2ccccc2)cc1	11.22	14	4.06 (≈ 6.07 µM)	2.21 (≈ 3.3 µM)	83.72	
CCC(=O)N1N=C(c2ccccc2)CC1c1cn(-c2ccc(Br)cc2)nc1-c1ccc(C)cc1 (stereo not given)	6.86	42	2.04 (≈ 3.98 µM)	1.79 (≈ 3.49 µM)	51.16	
CCN(CC)CCCC(C)Nc1ccnc2cc(Cl)ccc12.O=P(O)(O)O.O=P(O)(O)O (stereo not given) [CHLOROQUINE PHOSPHATE]		0			100	Active
